Assay results reported in ChEMBL document CHEMBL1811833, “Phenylimino-10H-anthracen-9-ones as novel antimicrotubule agents-synthesis, antiproliferative activity and inhibition of tubulin polymerization” (Bioorg Med Chem, 2011).
The source made the active and inactive calls. The calls are words filed in the database; no cut-off is given here.

Assays:
K562 = assay: Antiproliferative activity against human K562 cells after 48 hrs by hemocytometer; type: functional, cell-based; details: K562, 48 h
Method in brief: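 K562 human erythroid leukemia cells were treated with drug for 48 h, and the cells were then counted directly with a hemocytometer. IC50 is the concentration giving 50% inhibition of cell growth. Values are means of at least three independent determinations.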

Tubulin [1] = target: T1, Tubulin (Sus scrofa, UniProt P02554+P02550); assay: Inhibition of pig brain tubulin polymerization after 30 mins by turbidimetry analysis
P388 [2] = assay: Antiproliferative activity against ADR-resistant mouse P388 cells after 48 hrs by XTT assay; type: functional, cell-based; details: P388, 48 h
Method in brief: (§1)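 Cells were exposed to test compound for 48 h and growth was read by XTT proliferation assay. Experiments were run in at least two replicates (n = 2). IC50 was calculated from dose–response curves by nonlinear regression.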

P388 [3] = assay: Antiproliferative activity against mouse P388 cells after 48 hrs by XTT proliferation assay; type: functional, cell-based; details: P388, 48 h; method in brief: as §1
L1210 [4] = assay: Antiproliferative activity against mouse VCR-resistant L1210 cells after 48 hrs by XTT assay; type: functional, cell-based; details: L1210, 48 h; method in brief: as §1
SF-268 = assay: Cytotoxicity against human SF268 cells after 48 hrs by XTT assay; type: functional, cell-based; details: SF-268, 48 h; method in brief: as §1
[5] = Cell cycle arrest in human KB/HeLa cells assessed as accumulation of cells at G2/M phase after 24 hrs by flow cytometry; type: functional, cell-based
Method in brief: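 Sub-confluent KB/HeLa cells were exposed to a range of compound concentrations for 24 h. The cells were then permeabilized and stained with propidium iodide, and DNA content was measured by flow cytometry. The percentage of cells in G2/M was plotted against concentration, and EC50 is the concentration giving 50% of cells arrested in G2/M. At least two replicates were run, with nonlinear regression fitting.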

SK-OV-3 = assay: Cytotoxicity against human SKOV3 cells after 48 hrs by XTT assay; type: functional, cell-based; details: SK-OV-3, 48 h; method in brief: as §1
[6] = Cytotoxicity against non induced human RKOp27 cells after 48 hrs by XTT assay; type: functional, cell-based; details: RKOp27, 48 h; method in brief: as §1
NCI-H460 = assay: Cytotoxicity against human NCI-H460 cells after 48 hrs by XTT assay; type: functional, cell-based; details: NCI-H460, 48 h; method in brief: as §1
[7] = Antiproliferative activity against rat LT12 cells after 48 hrs by XTT assay; type: functional, cell-based; details: LT12, 48 h
Tubulin [8] = target: T1, Tubulin; assay: Displacement of [3H]colchicine from biotinylated pig brain tubulin after 2 hrs by competitive scintillation proximity assay
[9] = Antiproliferative activity against rat multiple drug-resistant LT12 cells after 48 hrs by XTT assay; type: functional, cell-based; details: LT12, 48 h; method in brief: as §1
[10] = Cytotoxicity against human KB/HeLa cells after 48 hrs by XTT assay; type: functional, cell-based; method in brief: as §1
[11] = Cytotoxicity against ponasterone A-induced human RKOp27 cells with ectopic inducible expression of CDK inhibitor-kip1 after 48 hrs by XTT assay; type: functional, cell-based; details: RKOp27, 48 h; method in brief: as §1
L1210 [12] = assay: Antiproliferative activity against mouse L1210 cells after 48 hrs by XTT assay; type: functional, cell-based; details: L1210, 48 h; method in brief: as §1
Tubulin (Sus scrofa) = Tubulin (Sus scrofa) (UniProt P02554+P02550); assay: Displacement of [3H]paclitaxel from biotinylated pig brain tubulin after 2 hrs by competitive scintillation proximity assay

COc1cc(N=C2c3ccccc3C(=O)c3ccccc32)cc(OC)c1OC
IC50 (K562): > 30 µM
IC50 (Tubulin [1]): > 10 µM

COc1ccc(N=C2c3ccccc3C(=O)c3ccccc32)cc1O
IC50 (P388 [2]): 0.23 µM
IC50 (P388 [3]): 0.23 µM
IC50 (L1210 [4]): 0.22 µM
IC50 (SF-268): 0.34 µM
EC50 [5]: 0.359 µM
IC50 (SK-OV-3): 0.16 µM
IC50 [6]: 0.17 µM
IC50 (NCI-H460): 0.21 µM
IC50 [7]: 0.18 µM
IC50 (Tubulin [8]): 1.1 µM
IC50 [9]: 0.14 µM
IC50 (K562): 0.13 µM
IC50 [10]: 0.22 µM
IC50 [11]: > 9 µM
IC50 (Tubulin [1]): 0.44 µM
IC50 (L1210 [12]): 0.29 µM
Activity (Tubulin (Sus scrofa)): inactive

COC(=O)Nc1nc2cc(C(=O)c3cccs3)ccc2[nH]1 [NOCODAZOLE]
EC50 [5]: 0.091 µM
IC50 [6]: 0.11 µM
IC50 [7]: 0.04 µM
IC50 [9]: 0.07 µM
IC50 [10]: 0.14 µM
IC50 [11]: > 10 µM

COc1ccc(N=C2c3cccc(Cl)c3C(=O)c3c(Cl)cccc32)cc1
IC50 (K562): 0.52 µM

CC[C@]1(O)C[C@H]2CN(CCc3c([nH]c4ccccc34)[C@@](C(=O)OC)(c3cc4c(cc3OC)N(C=O)[C@H]3[C@@](O)(C(=O)OC)[C@H](OC(C)=O)[C@]5(CC)C=CCN6CC[C@]43[C@@H]65)C2)C1 [VINCRISTINE]
EC50 [5]: 0.0024 µM

O=C1c2ccccc2C(=NNc2ccccc2)c2ccccc21
IC50 (Tubulin [1]): > 10 µM

CC(=O)O[C@H]1C(=O)[C@@]2(C)[C@H]([C@H](OC(=O)c3ccccc3)[C@]3(O)C[C@H](OC(=O)[C@H](O)[C@@H](NC(=O)c4ccccc4)c4ccccc4)C(C)=C1C3(C)C)[C@]1(OC(C)=O)CO[C@@H]1C[C@@H]2O [PACLITAXEL]
IC50 (P388 [2]): > 5 µM
IC50 (L1210 [4]): > 5 µM
EC50 [5]: 0.049 µM
IC50 [6]: 0.01 µM
IC50 [9]: 0.4 µM
IC50 [10]: 0.01 µM
IC50 [11]: > 3 µM

COc1ccc(N=C2c3ccccc3C(=O)c3ccccc32)cc1OC
IC50 (K562): 9.3 µM
IC50 (Tubulin [1]): 3.6 µM

COc1ccc(NN=C2c3ccccc3C(=O)c3ccccc32)cc1
IC50 (K562): 8.41 µM
IC50 (Tubulin [1]): > 10 µM

COc1ccc(N=C2c3cccc(Cl)c3C(=O)c3c(Cl)cccc32)cc1O
IC50 (P388 [2]): 0.3 µM
IC50 (P388 [3]): 0.23 µM
IC50 (L1210 [4]): 0.19 µM
IC50 (SF-268): 0.15 µM
EC50 [5]: 0.121 µM
IC50 (SK-OV-3): 0.1 µM
IC50 [6]: 0.16 µM
IC50 (NCI-H460): 0.18 µM
IC50 [7]: 0.31 µM
IC50 (Tubulin [8]): 2.6 µM
IC50 [9]: 0.16 µM
IC50 (K562): 0.11 µM
IC50 [10]: 0.15 µM
IC50 [11]: > 9 µM
IC50 (Tubulin [1]): 1.11 µM
IC50 (L1210 [12]): 0.19 µM
Activity (Tubulin (Sus scrofa)): inactive

COc1ccc(OC)c(NN=C2c3ccccc3C(=O)c3ccccc32)c1
IC50 (K562): > 80 µM
IC50 (Tubulin [1]): > 10 µM

O=C1c2ccccc2C(=Nc2ccccc2)c2ccccc21
IC50 (K562): 6.8 µM
IC50 (Tubulin [1]): 1.45 µM

COc1cc(N=C2c3ccccc3C(=O)c3ccccc32)cc(OC)c1
IC50 (K562): 0.73 µM
IC50 (Tubulin [1]): 1.6 µM

CC[C@]1(O)C[C@@H]2CN(CCc3c([nH]c4ccccc34)[C@@](C(=O)OC)(c3cc4c(cc3OC)N(C)[C@H]3[C@@](O)(C(N)=O)[C@H](O)[C@]5(CC)C=CCN6CC[C@]43[C@@H]65)C2)C1 [VINDESINE]
IC50 (L1210 [4]): > 5 µM
IC50 [7]: 0.001 µM
IC50 [9]: 0.26 µM

COc1ccc(OC)c(N=C2c3ccccc3C(=O)c3ccccc32)c1
IC50 (K562): 0.87 µM

COc1ccc(N=C2c3ccccc3C(=O)c3ccccc32)c(OC)c1
IC50 (K562): 3.4 µM
IC50 (Tubulin [1]): 1.6 µM

COc1cc(NN=C2c3ccccc3C(=O)c3ccccc32)cc(OC)c1OC
IC50 (K562): 2.74 µM
IC50 (Tubulin [1]): > 10 µM

COc1ccc(N=C2c3ccccc3C(=O)c3ccccc32)cc1
IC50 (K562): 0.68 µM
IC50 (Tubulin [1]): 1.9 µM

O=C1c2ccccc2C(=Nc2ccc3c(c2)OCO3)c2ccccc21
IC50 (K562): 2.67 µM

COc1cccc(NN=C2c3ccccc3C(=O)c3ccccc32)c1
IC50 (K562): 9 µM
IC50 (Tubulin [1]): > 10 µM

COc1cc2c(c(OC)c1OC)-c1ccc(OC)c(=O)cc1[C@@H](NC(C)=O)CC2 [COLCHICINE]
EC50 [5]: 0.014 µM
IC50 [6]: 0.02 µM
IC50 [10]: 0.03 µM
IC50 [11]: > 10 µM
